According to ChEMBL document CHEMBL6092225, “Design, Synthesis, and Biological Evaluation of [1,2,5]Oxadiazolo[3,4-b]pyridin-7-ol as Mitochondrial Uncouplers for the Treatment of Obesity and Metabolic Dysfunction-Associated Steatohepatitis” (J Med Chem, 2024):
Calls of active or inactive are those of the source. The rule behind the calls is not given here.

How the values were obtained:
L6 [1] = assay: (§1) Induction of oxygen consumption rate in rat L6 cells upto 200 uM measured for 90 mins by Seahorse assay relative to BAM15; format: functional
[2] = Induction of oxygen consumption rate in rat L6 cells measured for 90 mins by Seahorse assay; format: functional, cell-based
[3] = Toxicity in C57BL/6 mouse assessed as change in appetite at 30 to 1000 mg/kg, po measured for 24 hrs; format: organism-based; conditions: in vivo, dose 30-1000 mg/kg
Procedure, shortened: (§2)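 Male C57BL/6 mice, 9 weeks old, given vehicle or compound at 30, 100, 300 or 1000 mg/kg by single oral gavage. Monitored 24 h after dosing for core temperature by rectal probe, body weight and food intake. n = 3, mean ± SEM.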

Mus musculus [4] = assay: Anti-obesity activity in diet-induced Gubra-Amylin NASH C57BL/6 mouse model of MASH assessed as decrease in NAFLD activity score at 200 mg/kg, po for 4 weeks; format: functional, organism-based
Procedure, shortened: (§3)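 Male C57BL/6 mice, GAN diet from 5/6 weeks old for 33 weeks, then single-housed and stratified by baseline body weight and body composition. Fed GAN diet alone or GAN diet admixed with compound at 200 mg/kg for 4 weeks, fresh compound daily. Body weight and food intake measured daily, body composition weekly by EchoMRI, organs weighed at end.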

[5] = Toxicity in C57BL/6 mouse assessed as drug tolerance upto 1000 mg/kg, po measured for 24 hrs; format: organism-based; conditions: in vivo; procedure, shortened: as §2
[6] = Toxicity in C57BL/6 mouse assessed as change in body temperature at 30 to 1000 mg/kg, po measured for 24 hrs; format: organism-based; conditions: in vivo, dose 30-1000 mg/kg; procedure, shortened: as §2
Mus musculus [7] = assay: Anti-obesity activity in diet-induced Gubra-Amylin NASH C57BL/6 mouse model of MASH assessed as decrease in liver triglyceride level at 200 mg/kg, po for 4 weeks; format: functional, organism-based
Procedure, shortened: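 GAN-diet male C57BL/6 mice dosed 200 mg/kg daily in food for 4 weeks. Liver harvested at end, frozen in liquid nitrogen, lipid extracted. Extract heated 10 min at 37 °C, then triglyceride measured by colorimetric assay and normalized to initial grams extracted.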

[8] = Induction of oxygen consumption rate in rat L6 cells assessed as increase in respiration at 10 uM measured for 90 mins in presence of BAM15 by Seahorse assay relative to control; format: functional; conditions: 1.5 h
Mus musculus [9] = assay: Anti-obesity activity in diet-induced Gubra-Amylin NASH C57BL/6 mouse model of MASH assessed as decrease in fat mass at 200 mg/kg, po for 4 weeks by EchoMRI analysis; format: functional, organism-based
Procedure, shortened: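 Male C57BL/6 mice kept on GAN diet for 33 weeks, then fed GAN diet with or without compound admixed at 200 mg/kg daily for 4 weeks. Fat and lean mass measured weekly by EchoMRI.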

Mus musculus [10] = assay: Effect on calorie intake in diet-induced Gubra-Amylin NASH C57BL/6 mouse model of MASH at 200 mg/kg, po; format: functional, organism-based; procedure, shortened: as §3
Mus musculus [11] = assay: Effect on liver mass in diet-induced Gubra-Amylin NASH C57BL/6 mouse model of MASH at 200 mg/kg, po for 4 weeks; format: functional, organism-based; procedure, shortened: as §3
Mus musculus [12] = assay: Anti-obesity activity in diet-induced Gubra-Amylin NASH C57BL/6 mouse model of MASH assessed at 200 mg/kg, po for 4 weeks by EchoMRI analysis
Mus musculus [13] = assay: Effect on fibrosis stage of liver in diet-induced Gubra-Amylin NASH C57BL/6 mouse model of MASH at 200 mg/kg, po for 4 weeks; format: functional, organism-based
[14] = Toxicity in C57BL/6 mouse assessed as change in body weight at 30 to 1000 mg/kg, po measured for 24 hrs; format: organism-based; conditions: in vivo, dose 30-1000 mg/kg; procedure, shortened: as §2
Mus musculus [15] = assay: Anti-obesity activity in diet-induced Gubra-Amylin NASH C57BL/6 mouse model of MASH assessed as decrease in plasma ALT level at 200 mg/kg, po for 4 weeks; format: functional, organism-based
Procedure, shortened: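 GAN-diet male C57BL/6 mice given compound admixed in diet at 200 mg/kg daily for 4 weeks. Terminal EDTA plasma taken by cardiac puncture under isoflurane. ALT activity measured by kit assay, samples diluted 1:8 in ALT assay buffer.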

L6 [16] = assay: Induction of oxygen consumption rate in rat L6 cells at 10 uM measured for 90 mins in presence of oligomycin by Seahorse assay; format: functional, cell-based
Procedure, shortened: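 L6 myoblasts in unbuffered DMEM with pyruvate and glutamine (pH 7.4) on Seahorse XF. Mitochondrial stress test: oligomycin 1 µM or vehicle injected, then compound at 10 µM, then antimycin A 10 µM plus rotenone 1 µM at set times. n = 3 wells per condition, mean ± SEM.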

[17] = as §1; format: functional; conditions: 1.5 h, up to 200 µM

## Oc1c(Nc2ccc(-c3cccc(F)c3F)cc2)cnc2nonc12
L6 [1]
  Activity: inactive
[2]
  EC50: Not_active

## Oc1c(Nc2ccc(F)nc2)cnc2nonc12
L6 [1]
  Activity: inactive
[2]
  EC50: Not_active

## Oc1c(Nc2ccc(-c3cccc(Cl)c3)cc2)cnc2nonc12
[3]
  Activity: Non-toxic
Mus musculus [4]
  Activity: Active; The Occurence Is Due To Decreased Hepatic Steatosis
[5]
  Activity: Non-toxic
[6]
  Activity: Non-toxic
Mus musculus [7]
  Activity: Active
[8]
  Activity: 300%
Mus musculus [9]
  Activity: Active; Activity Of Drug Indicates Improved Body Composition
Mus musculus [10]
  Activity: inactive
Mus musculus [11]
  Activity: Not active; No Significant Change In Liver Mass Was Observed But Showed Improvements In Fatty Liver Disease Phenotypes
Mus musculus [12]
  Activity: Active
Mus musculus [13]
  Activity: inactive
[14]
  Activity: Non-toxic
Mus musculus [15]
  Activity: Active
L6 [16]
  Activity: Active; Action Of Drug Suggests Proton Transport Into Matrix Independent Of Atp Synthase; Activity Of Drug Requires Electron Transport Chain Activity

## Oc1c(Nc2ccc(-c3ccc(F)c(F)c3)cc2)cnc2nonc12
L6 [1]
  Activity: inactive
[2]
  EC50: Not_active

## N#Cc1ccc(Nc2cnc3nonc3c2O)cc1
L6 [1]
  Activity: inactive
[2]
  EC50: Not_active

## Oc1c(Nc2ccc(-c3ccc(F)cc3)cc2)cnc2nonc12
[17]
  Activity: 60%

## CC(C)(C)Oc1ccc(Nc2cnc3nonc3c2O)cc1
[17]
  Activity: 20%
[2]; read-out: EC50
  EC50: 6 µM

## Oc1c(Nc2ccccc2-c2ccccc2)cnc2nonc12
L6 [1]
  Activity: inactive
[2]
  EC50: Not_active

## Oc1c(-c2ccc(-c3ccc(F)cc3)cc2)cnc2nonc12
L6 [1]
  Activity: inactive
[2]
  EC50: Not_active

## Oc1c(Nc2ccc(-c3ccc(C(F)(F)F)cc3)cc2)cnc2nonc12
L6 [1]
  Activity: inactive
[2]
  EC50: Not_active

## CC1(C)c2ccccc2-c2ccc(Nc3cnc4nonc4c3O)cc21
L6 [1]
  Activity: inactive
[2]
  EC50: Not_active

## Oc1c(Nc2cccc(-c3ccccc3)c2)cnc2nonc12
[17]
  Activity: 20%
[2]; read-out: EC50
  EC50: 6 µM

## Oc1c(Nc2ccc(-c3cc(F)ccc3F)cc2)cnc2nonc12
L6 [1]
  Activity: inactive
[2]
  EC50: Not_active

## Oc1c(Nc2ccc(-c3ccc(Cl)cc3)cc2)cnc2nonc12
[17]
  Activity: 57%

## Oc1c(Nc2ccc(-c3ccccc3F)cc2)cnc2nonc12
L6 [1]
  Activity: inactive
[2]
  EC50: Not_active

## Oc1c(Nc2ccc(-c3cccc(Cl)c3Cl)cc2)cnc2nonc12
L6 [1]
  Activity: inactive
[2]
  EC50: Not_active

## CCCCc1ccc(Nc2cnc3nonc3c2O)cc1
[2]; read-out: EC50
  EC50: 1 µM

## Oc1c(Nc2ccc(C(F)(F)F)nc2)cnc2nonc12
L6 [1]
  Activity: inactive
[2]
  EC50: Not_active

## CC(=O)c1ccc(Nc2cnc3nonc3c2O)cc1
L6 [1]
  Activity: inactive
[2]
  EC50: Not_active
